The results in this text go back to ChEMBL document CHEMBL3351619 (J Med Chem, 2014).

Calls of active or inactive are those of the source. The calls are words filed in the database; no cut-off is given here.

Assay [1] addresses T1, 5-hydroxytryptamine receptor 1A (Homo sapiens, UniProt P08908).
T1 sequence (P08908 whole entry): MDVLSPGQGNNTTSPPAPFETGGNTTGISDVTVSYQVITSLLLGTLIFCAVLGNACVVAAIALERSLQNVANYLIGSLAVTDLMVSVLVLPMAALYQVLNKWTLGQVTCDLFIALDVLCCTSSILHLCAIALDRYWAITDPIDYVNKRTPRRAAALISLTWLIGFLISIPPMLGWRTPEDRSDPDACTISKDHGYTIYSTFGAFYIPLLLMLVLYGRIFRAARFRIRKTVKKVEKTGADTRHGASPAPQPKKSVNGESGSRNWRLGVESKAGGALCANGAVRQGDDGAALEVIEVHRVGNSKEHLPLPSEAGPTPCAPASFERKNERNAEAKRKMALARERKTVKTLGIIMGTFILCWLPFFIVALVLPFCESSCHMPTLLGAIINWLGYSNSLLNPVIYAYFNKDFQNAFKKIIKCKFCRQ
Description: Displacement of [3H]-8-OH-DPAT from human 5-HT1A expressed in CHO-K1 cells after 120 mins by scintillation spectrometry. In kind it is cell-based. Summed up:
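Competitive radioligand binding on membranes from transfected cells expressing human 5-HT1A receptor, with [3H]-8-OH-DPAT as the radioligand. Affinity is given as Ki, the mean of two to four experiments, each run in triplicate.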

The target in assay [2] is T2, 5-hydroxytryptamine receptor 7 (Homo sapiens, UniProt P34969). Put plainly: Displacement of [3H]LSD from human 5-HT7 expressed in HEK-293 cells after 120 mins by scintillation spectrometry. In kind it is cell-based, HEK293. An outline of the steps:
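Competition binding on membranes of CHO-K1 or HEK-293 cells transfected with human 5-HT7 receptor, radioligand [3H]LSD; 5-CT as reference. Two to four experiments, each in triplicate; Ki reported as mean.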

Assay [3] has as its target T2, 5-hydroxytryptamine receptor 7. Put plainly: Antagonist activity at human 5-HT7 expressed in HEK-293 cells assessed as inhibition in serotonin-induced increase in cAMP level after 45 mins by HTRF assay. The assay is classed as functional, cell-based, HEK293. Summed up: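 From the concentration–response curve, maximal inhibition (Imax) and IC50 were read, and the dissociation constant KB was calculated.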

Assay [4] has the same target. Description: Agonist activity at human 5-HT7 expressed in HEK-293 cells assessed as increase in cAMP level after 45 mins by HTRF assay. The assay is classed as functional, cell-based, HEK293.
In assay [5] the test system is Mus musculus. Description: Effect on core body temperature in C57BL/6J mouse at 0.3 to 1 mg/kg, ip administered as single dose. The assay is classed as functional, organism-based. An outline of the steps:
(§1)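 C57BL/6J mice (male and female, 8−12 weeks), single ip doses in 0.9% saline vehicle, start 9:00 h. Rectal probe core temperature taken at baseline just before injection, at 15 and 30 min, then every 30 min to 2 h. For antagonism, test drug given 30 min before 8-OH-DPAT (0.3 mg/kg ip).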

For assay [6], the system named is Mus musculus. Put plainly: Antidepressant activity in C57BL/6J mouse assessed as decrease in the immobility at 10 mg/kg, ip administered as single dose measured for last 4 mins of test by tail suspension method relative to vehicle-treated control. In kind it is functional, organism-based. The arrangement: dose 10 mg/kg.
The target in assay [7] is T3, Corticotropin-releasing factor receptor 1 (Homo sapiens) (UniProt P34998).
T3 sequence (whole entry): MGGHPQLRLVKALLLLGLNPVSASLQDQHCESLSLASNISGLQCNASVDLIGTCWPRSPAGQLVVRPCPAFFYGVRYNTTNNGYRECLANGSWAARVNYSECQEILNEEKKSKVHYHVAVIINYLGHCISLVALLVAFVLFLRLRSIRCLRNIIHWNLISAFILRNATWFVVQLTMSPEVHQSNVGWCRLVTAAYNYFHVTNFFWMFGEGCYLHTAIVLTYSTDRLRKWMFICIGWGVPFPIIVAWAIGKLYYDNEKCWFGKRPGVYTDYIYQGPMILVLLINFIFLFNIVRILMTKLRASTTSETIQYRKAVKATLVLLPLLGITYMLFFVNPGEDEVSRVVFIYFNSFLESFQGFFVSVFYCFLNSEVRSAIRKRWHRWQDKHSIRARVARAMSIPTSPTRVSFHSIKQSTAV
Description: Displacement of [125I]sauvagine from CRF1 (unknown origin) at 1 uM after 120 mins. Summed up: (§2)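 Single test concentration of 1 μM; percent displacement of the respective radioligand binding at each target.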

Assay [8] has as its system Mus musculus. Description: Antidepressant activity in C57BL/6J mouse assessed as decrease in the immobility at 1 mg/kg, ip administered as single dose measured for last 4 mins of test by forced swim test relative to vehicle-treated control. In kind it is functional, organism-based. Also noted: dose 1 mg/kg. Summed up: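 Male and female C57BL/6J mice, 8−12 weeks, group housed; single ip injection, 0.9% saline vehicle; start 9:00 h. Mouse placed 6 min in clear cylinder (16 cm diameter, 25 cm high) holding 10 cm of 25 °C water, replaced between animals; trained observer scored immobility (no movement beyond keeping head above surface) over last 4 min. N = 7−9/group; Student's two-tailed unpaired t test.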

Assay [9] deals with Mus musculus. Put plainly: Antidepressant activity in C57BL/6J mouse assessed as decrease in the immobility at 1 mg/kg, ip administered as single dose measured for last 4 mins of test by tail suspension method relative to vehicle-treated control. The arrangement: dose 1 mg/kg. The assay is classed as functional, organism-based.
The target in assay [10] is Sodium-dependent serotonin transporter (Homo sapiens) (UniProt P31645). Description: Displacement of [3H]imipramine from 5-HT transporter (unknown origin) at 1 uM after 60 mins. Summed up: as §2
Sequence of Sodium-dependent serotonin transporter (Homo sapiens) (P31645 whole entry, looked up): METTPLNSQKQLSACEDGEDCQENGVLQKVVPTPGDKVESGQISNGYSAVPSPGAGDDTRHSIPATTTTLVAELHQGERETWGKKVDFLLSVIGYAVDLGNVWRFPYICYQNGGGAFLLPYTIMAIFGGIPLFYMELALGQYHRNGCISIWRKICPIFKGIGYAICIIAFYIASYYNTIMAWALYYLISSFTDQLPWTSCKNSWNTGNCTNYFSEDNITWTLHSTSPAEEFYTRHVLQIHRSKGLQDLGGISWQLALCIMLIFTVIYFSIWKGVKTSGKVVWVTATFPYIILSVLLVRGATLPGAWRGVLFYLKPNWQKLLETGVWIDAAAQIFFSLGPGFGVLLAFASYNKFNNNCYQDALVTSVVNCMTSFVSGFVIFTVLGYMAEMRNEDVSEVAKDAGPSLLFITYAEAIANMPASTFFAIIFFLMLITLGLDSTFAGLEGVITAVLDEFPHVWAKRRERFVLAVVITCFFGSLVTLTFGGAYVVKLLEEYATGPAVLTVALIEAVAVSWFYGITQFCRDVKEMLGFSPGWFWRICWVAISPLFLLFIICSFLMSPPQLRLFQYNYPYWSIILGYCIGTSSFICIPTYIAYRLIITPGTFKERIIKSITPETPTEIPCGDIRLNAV
Assay [11] relates to Mus musculus. Description: Inhibition of 8-OH-DPAT-induced hypothermia in C57BL/6J mouse assessed as reduction in core body temperature at 1 mg/kg, ip administered 30 mins prior challenge as single dose. In kind it is functional, organism-based. Also noted: dose 1 mg/kg. An outline of the steps: as §1
Assay [12] deals with Melatonin receptor (Homo sapiens) (UniProt P48039+P49286). Put plainly: Displacement of [125I]-2-iodomelatonin from MT1 (unknown origin) at 1 uM after 60 mins. In kind it is protein assay. An outline of the steps:
as §2

Assay [13] has as its target 5-hydroxytryptamine receptor 2A (Homo sapiens) (UniProt P28223). Description: Displacement of [3H]ketanserin from 5-HT2A (unknown origin) at 1 uM after 60 mins. Summed up: as §2

T2 sequence (P34969 whole entry): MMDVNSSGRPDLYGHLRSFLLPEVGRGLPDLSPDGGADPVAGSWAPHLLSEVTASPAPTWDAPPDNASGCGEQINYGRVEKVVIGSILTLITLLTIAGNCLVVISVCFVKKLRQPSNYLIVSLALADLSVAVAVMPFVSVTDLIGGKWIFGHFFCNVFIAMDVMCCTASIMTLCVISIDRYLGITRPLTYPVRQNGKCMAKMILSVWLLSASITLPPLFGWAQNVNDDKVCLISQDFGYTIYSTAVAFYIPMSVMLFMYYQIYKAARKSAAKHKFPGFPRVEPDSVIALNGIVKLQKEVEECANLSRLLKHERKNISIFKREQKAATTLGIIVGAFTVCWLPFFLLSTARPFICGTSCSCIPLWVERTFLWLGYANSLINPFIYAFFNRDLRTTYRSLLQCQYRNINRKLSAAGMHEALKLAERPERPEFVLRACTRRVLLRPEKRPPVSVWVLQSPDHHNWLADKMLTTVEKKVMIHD
Sequence of 5-hydroxytryptamine receptor 2A (Homo sapiens) (P28223 whole entry): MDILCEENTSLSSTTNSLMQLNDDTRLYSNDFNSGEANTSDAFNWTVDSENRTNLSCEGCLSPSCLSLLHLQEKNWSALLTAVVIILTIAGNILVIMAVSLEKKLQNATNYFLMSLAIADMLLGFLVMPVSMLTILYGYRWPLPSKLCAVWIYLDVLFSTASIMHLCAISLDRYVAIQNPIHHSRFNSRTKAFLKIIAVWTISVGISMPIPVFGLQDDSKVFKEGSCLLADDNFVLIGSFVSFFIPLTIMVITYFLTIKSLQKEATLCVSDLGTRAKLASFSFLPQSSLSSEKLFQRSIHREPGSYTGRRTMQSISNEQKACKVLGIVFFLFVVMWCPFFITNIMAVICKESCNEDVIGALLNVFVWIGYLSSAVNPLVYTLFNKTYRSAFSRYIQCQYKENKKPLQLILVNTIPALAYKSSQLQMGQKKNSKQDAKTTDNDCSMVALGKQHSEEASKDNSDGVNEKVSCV

`O=C1Cc2ccccc2N1CCCCCCCN1CC[C@H]2CCCC[C@@H]2C1` (racemic): the results for the Ki in [1] and in [2] were over 1000 nM and 62 nM, respectively.

As for `O=C1Cc2ccccc2N1CCCCCCN1CCc2ccccc2C1`, the Ki in assay [1] is 576 nM; in assay [2], 24 nM.

Consider `O=C1Cc2ccccc2N1CCCCCN1CC[C@H]2CCCC[C@@H]2C1` (racemic), for which the Ki was determined as 491 nM in assay [1] and 41 nM in [2].

Regarding `O=C1Cc2ccccc2N1CCCCCN1CCc2ccccc2C1`, the Ki turned out to be 523 nM in assay [1] and 28 nM in [2].

For the compound `O=C1Cc2ccccc2N1CC/C=C/CCN1CC[C@H]2CCCC[C@@H]2C1` (racemic), the Ki in assay [1] was over 1000 nM; in assay [2], 2.7 nM. Besides, the IC50 in [3] was found to be 2300 nM. Besides, the EC50 in assay [4] was determined as 60 nM.

`O=C1Cc2ccccc2N1CCCCN1CC[C@H]2CCCC[C@@H]2C1` (racemic): the inhibitory constant (Ki) in assay [1] came out at 470 nM; in assay [2] it was 29 nM.

Consider `CN1C[C@@H](NS(=O)(=O)N(C)C)C[C@@H]2c3cccc4c3c(cn4C)C[C@H]21` [MESULERGINE], for which, in assay [3], the half-maximal inhibitory concentration (IC50) is 290 nM.

With `O=C1Cc2ccccc2N1CC/C=C/CCN1CCc2ccccc2C1`, the outcome in the assay with Mus musculus [5] and with Mus musculus [6] was inactive. The Ki in assay [1] is over 1000 nM; in assay [2] it was 0.7 nM. Besides, the IC50 in assay [3] turned out to be 2200 nM. Besides, the inhibition is -10% in [7], 14% in assay [10], -4% in assay [12] and 15% in [13]. In addition, the result with Mus musculus [8] and with Mus musculus [9] was Active. In the assay with Mus musculus [11], the inhibition entry is “Active”. Further, the EC50 in assay [4] worked out at 230 nM.

In the case of `O=C1Cc2ccccc2N1CCCCCCCN1CCc2ccccc2C1`, the Ki in assay [1] was over 1000 nM; in [2], 36 nM.
